Measured values as given in ChEMBL document CHEMBL1129511 (J Med Chem, 1996).

Columns and labels:
[1] = tested on: LoVo; assay: Inhibitory concentration was evaluated against colorectal tumar cell line LoVo; assay type: functional, cell-based; settings: Homo sapiens
In short: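 Cells were exposed to compound in microtitre plates for 1 h, washed, then grown a further 3 days at 37 °C. They were fixed with TCA, and adherent cellular protein was measured by SRB staining. IC50 is the concentration giving 50% growth inhibition.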

[2] = Half life period was reported; assay type: ADME
[3] = tested on: Bacteria; assay: Michaelis-Menten constant for bacterial Carboxypeptidase
In short: (§1)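 CPG2 kinetics adapted from the methotrexate CPG2 method. Prodrug and drug spectra were scanned from 200 to 350 nm, and the wavelength of maximal absorbance difference from glutamate release was chosen. Initial rates of prodrug conversion were measured at 1-100 µM prodrug with 0.05-1 Unit CPG2 to give Km and Vmax. kcat was Vmax divided by the amount of CPG2.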

[4] = tested on: Bacteria; assay: Catalytic rate constant for bacterial Carboxypeptidase; in short: as §1

SMILES | IC50 [1] [µM] | half-life [2] [min] | Km [3] [µM] | k cat [4] [s⁻¹]
O=C(O)CC[C@H](NC(=O)Oc1ccc(N(CCCl)CCCl)cc1)C(=O)O | 200 | 31 | 1 | 49
O=C(O)CC[C@H](NC(=O)c1ccc(N(CCCl)CCCl)cc1)C(=O)O | > 500 | 660 | 3.4 | 700
CS(=O)(=O)OCCN(CCCl)c1ccc(C(=O)N[C@@H](CCC(=O)O)C(=O)O)cc1 | > 500 | 46 | 3.4 | 583
O=C(O)CC[C@H](NC(=O)Nc1ccc(N(CCCl)CCCl)cc1)C(=O)O | 200 | 16.9 | 3 | 7.5
O=C(O)CC[C@H](NC(=O)Sc1ccc(N(CCCl)CCCl)cc1)C(=O)O | 100 | 32.2 | 50 | 4
O=C(O)CC[C@H](NC(=O)Cc1ccc(N(CCCl)CCCl)cc1)C(=O)O | > 500 | 33 | 16 | 15
CS(=O)(=O)OCCN(CCCl)c1ccc(C(=O)O)cc1 | 80 |  |  | 
